Only some compounds are listed: those with a hit (about 1.8% of all), similar ones and a draw of the others.
ABHD4 inh: inhibits mouse alpha/beta hydrolase domain 4 | purified mABHD4, FP-Rh probe fluorescence polarization | inhibition, % at 8.92 µM | hit rate 0.54% among 370,000 | AID 720543;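 active means inhibition exceeding the mean over every tested compound plus 3 SD, cut at about 30% in these data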
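Test system: mouse ABHD4 enzyme, wild type. Reagent: FP-Rh fluorescent activity-based probe, added after compound pre-incubation. Timing: pre-incubation 45 min, probe exposure 60 min, at 25 °C. Technique: FP readout, ex 525 nm / em 598 nm. Benchmarks: high control S159A mutant with DMSO, low control median of compound wells.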
HTRA1 inh: HTRA1 (human) protease inhibition; Q92743; recombinant HTRA1, FP-rhodamine activity-based probe, fluorescence polarization; inhibition, % at 5.96 µM; hit rate 0.5% among 340,000; AID 504803; in the data active means inhibition above about 36%
Target sequence (Q92743 whole entry, looked up): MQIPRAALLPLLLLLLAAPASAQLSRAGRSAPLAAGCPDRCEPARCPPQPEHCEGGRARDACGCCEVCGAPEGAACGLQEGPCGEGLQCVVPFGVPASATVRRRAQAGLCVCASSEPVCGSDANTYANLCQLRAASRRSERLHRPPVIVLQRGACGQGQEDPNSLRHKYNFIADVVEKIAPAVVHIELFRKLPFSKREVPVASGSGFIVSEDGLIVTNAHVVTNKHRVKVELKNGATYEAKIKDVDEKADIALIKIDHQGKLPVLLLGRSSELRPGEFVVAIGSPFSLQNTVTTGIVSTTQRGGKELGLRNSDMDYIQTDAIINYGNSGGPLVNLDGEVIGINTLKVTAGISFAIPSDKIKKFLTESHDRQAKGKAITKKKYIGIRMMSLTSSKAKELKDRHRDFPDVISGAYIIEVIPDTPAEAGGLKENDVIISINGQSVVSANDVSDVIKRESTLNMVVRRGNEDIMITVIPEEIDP
SIAE inh: blocks human sialic acid acetylesterase; hit rate 0.69% among 370,000; AID 1053197; Q9HAT2; inhibition, % at 9.66 µM; SIAE FP-Rh probe binding, fluorescence polarization;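 active means inhibition above a cutoff: mean of compounds within the control limits plus 3 SD of those, cut at about 17% in these data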
TCR CD3 inh: inhibitors of human TCR-CD3 interaction; inhibition, % at 9.4 µM; TAMRA-labeled TCR probe fluorescence, biochemical; AID 651800; hit rate 0.37% among 360,000; in the data active means inhibition above about 19%;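 further: recombinant mutant TCR 2C K166C tagged with TAMRA read by polarization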
ARNT-TACC3 inh: disrupts binding between human ARNT and TACC3 | inhibition, % at 9.99 µM | hit rate 0.66% among 390,000 | AlphaScreen His-ARNT PAS-B/GST-TACC3 binding, luminescence; TACC3 fragment carries E629A point mutation;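 active means mean inhibition of replicates at least 50% and at least half of replicates each reaching 50%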
HTRA1 conf: HTRA1 (human) inhibition, confirmation; recombinant HTRA1, FP-rhodamine activity-based probe, fluorescence polarization; hit rate 66% among 1,600; shares compounds with HTRA1 inh; inhibition, % at 5.96 µM;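 active means mean inhibition over three repeats above a set limit taken from the earlier primary screen, cut at about 37% in these data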;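 further: inhibitors block probe binding so polarization drops and inhibition rises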
Large screens that a line does not name were inactive (follow-up assays come after a bar, where shown).

C/C(N=Nc1nc2ccccc2s1)=N\Nc1ccccc1O	HTRA1 inh 67.6 | HTRA1 conf 73.6
COC(=O)C1=C(O)/C(=C\c2ccc(CNC(=O)C(=O)Nc3ccc(C)c(C)c3)o2)N=C1C	none
Cc1cc(C)c2nc(NNC(=O)c3ccc(S(=O)(=O)N4CCc5ccccc5C4)cc3)sc2c1	HTRA1 inh 51.8 | HTRA1 conf 47.9
C[C@H]1CN([C@@H](C)CO)C(=O)Cc2cc(NC(=O)c3ccncc3)ccc2O[C@H]1CN(C)S(=O)(=O)c1ccc(F)cc1	none (no result: ABHD4 inh, HTRA1 inh, SIAE inh, TCR CD3 inh)
CCCNC(=O)N(C)C[C@H]1Oc2ncc(-c3ccc(OC)cc3)cc2C(=O)N([C@H](C)CO)C[C@H]1C	none (no result: ABHD4 inh, HTRA1 inh, SIAE inh, TCR CD3 inh)
Cc1ccc(C2=CC(=O)C[C@H](c3ccc(Cl)cc3)C2)cc1	none (no result: ABHD4 inh, SIAE inh, TCR CD3 inh)
COc1ccc(OCC(=O)Nc2cc(S(=O)(=O)N3CCCCC3)ccc2OC)cc1	none
CO[C@H]1CN(C)C(=O)c2ccc(NC(=O)C3CCOCC3)cc2OC[C@@H](C)N(Cc2nccs2)C[C@H]1C	none (no result: ABHD4 inh, HTRA1 inh, SIAE inh, TCR CD3 inh)
O=C(/C=C/c1ccco1)Oc1cc(Br)cc(/C=N/NC(=O)c2ccccc2O)c1	HTRA1 inh 84.3 | HTRA1 conf 142.6
CC1CCCCN1S(=O)(=O)c1ccc(C(=O)Nc2nnc(-c3ccco3)o2)cc1 (stereo unspecified)	none
O=C1CC(Nc2ccc(N3CCOCC3)cc2)C(=O)N1c1cccc(C(F)(F)F)c1 (stereo unspecified)	HTRA1 inh 60.8 (no result: ABHD4 inh, SIAE inh, TCR CD3 inh) | HTRA1 conf inactive
C[C@@H]1CN([C@H](C)CO)C(=O)c2cc(NS(=O)(=O)c3ccc(F)cc3)ccc2O[C@@H]1CN(C)C(=O)Nc1ccc(C(F)(F)F)cc1	none (no result: ABHD4 inh, HTRA1 inh, SIAE inh, TCR CD3 inh)
Cc1ccc2nc(-c3cc(N)cc(N)c3)oc2c1	HTRA1 inh 36.8 | HTRA1 conf inactive
Oc1c(C(Nc2nccs2)c2ccc(C(F)(F)F)cc2)ccc2cccnc12 (stereo unspecified)	HTRA1 inh 43.5 | HTRA1 conf 53.7
C[C@@H]1CN([C@@H](C)CO)C(=O)Cc2cc(NC(=O)CCCN(C)C)ccc2O[C@H]1CN(C)C(=O)Nc1ccc(F)cc1	none (no result: ABHD4 inh, HTRA1 inh, SIAE inh, TCR CD3 inh)
O=C(COC(=O)Cc1ccc(Cl)cc1Cl)NCCC1=CCCCC1	none
CCC(C)Nc1ccc(NC(C)CC)cc1 (stereo unspecified)	HTRA1 inh 66.9 (no result: ABHD4 inh, SIAE inh, TCR CD3 inh, ARNT-TACC3 inh) | HTRA1 conf 75.5
CCCC(=O)NC(c1ccco1)c1cc(Cl)c2cccnc2c1O (stereo unspecified)	HTRA1 inh 47.3 | HTRA1 conf 54.2
C[C@H](CO)N1C[C@H](C)[C@@H](CN(C)C(=O)c2ccc(F)cc2)Oc2ncc(C#CC3CC3)cc2C1=O	none (no result: ABHD4 inh, HTRA1 inh, SIAE inh, TCR CD3 inh)
O=C1C=CC(=O)N1c1ccc(Nc2ccccc2)cc1	HTRA1 inh 52.6 | HTRA1 conf inactive
CCCN1[C@@H]2c3ccc(-c4ccccc4)c(=O)n3C[C@@H]2[C@@H](CO)[C@@H]1C(=O)N1CCOCC1	none (no result: ABHD4 inh, HTRA1 inh, SIAE inh, TCR CD3 inh)
CCOC(=O)C(C)/C(C)=N/NC(=O)c1cc2ccccc2cc1O (stereo unspecified)	HTRA1 inh 42.7 | HTRA1 conf inactive
CCOC(=O)N1CCN(S(=O)(=O)c2ccc(C(=O)Nc3sc4c(c3C(=O)OC)CCN(C)C4)cc2)CC1	HTRA1 inh 52.7 (no result: ARNT-TACC3 inh) | HTRA1 conf 49.0
CCC(=O)NC(c1cccs1)c1ccc2cccnc2c1O (stereo unspecified)	HTRA1 inh 41.4 | HTRA1 conf 46.0
Cc1cc2ccccc2n1CCNC(=O)C1CCCC1	none
Cc1ccc(N=Nc2ccc(O)c3ncccc23)cc1	HTRA1 inh 49.7 | HTRA1 conf 69.5
Cc1cccc2sc(NNC(=O)c3cc(-c4cccs4)nc4ccccc34)nc12	HTRA1 inh 43.7 | HTRA1 conf 42.1
CNc1c(NS(=O)(=O)c2ccc(Cl)s2)c(=O)oc2ccccc12	HTRA1 inh 128.6 | HTRA1 conf inactive
CC1(C)CCCN(C(=O)c2ccc3c(c2NCCO)C(=O)c2ccccc2C3=O)C1	HTRA1 inh 42.5 (no result: ARNT-TACC3 inh) | HTRA1 conf 38.9
Fc1ccc(-[n+]2nc(Nc3ccccc3)sc2-c2c(Cl)cccc2Cl)cc1	none
COC(=O)C1=C(C)NC(=O)/C1=C\c1cc(C)n(-c2cccc(C)c2)c1C	HTRA1 inh 51.9 | HTRA1 conf 38.2
C[C@@H]1CCCCO[C@@H](CN(C)Cc2ccc(Cl)c(Cl)c2)[C@H](C)CN([C@H](C)CO)C(=O)c2cc(NS(C)(=O)=O)ccc2O1	none (no result: ABHD4 inh, HTRA1 inh, SIAE inh, TCR CD3 inh)
CCC(C)NC(=O)c1cn(-c2cccc(OC)c2)c(=O)c2ccccc12 (stereo unspecified)	none
Oc1ccc(F)c2cccnc12	none
O=C1CCNc2cc3ccccc3cc21	HTRA1 inh 40.8 (no result: ABHD4 inh, SIAE inh, TCR CD3 inh) | HTRA1 conf inactive
Cc1ccc(NC(=O)COC(=O)c2ccccc2F)cc1S(=O)(=O)N1CCCCC1	none
Oc1c(Cl)cc(Cl)cc1/C=C/c1ccc2cccc(O)c2n1	HTRA1 inh 36.8 | HTRA1 conf 47.9
O=C(CCNC(=O)c1ccccc1)NNC(=O)c1ccccc1Br	none
Cc1ccc(S(=O)(=O)c2ccc([N+](=O)[O-])cn2)cc1	none
C[C@@H]1CN([C@H](C)CO)C(=O)c2cc(NC(=O)C3CCCCC3)ccc2O[C@@H](C)CCCCO[C@@H]1CN(C)S(=O)(=O)c1ccccc1	none (no result: ABHD4 inh, HTRA1 inh, SIAE inh, TCR CD3 inh)
Cc1ccc2c(c1)c1c(n2C)-c2[nH]ncc2CC1	HTRA1 inh 37.0, SIAE inh 20.7 | HTRA1 conf inactive
CCCCC(=O)NC(c1ccccc1OC)c1ccc2cccnc2c1O (stereo unspecified)	HTRA1 inh 59.6 | HTRA1 conf 52.1
CCCC(=O)NC(c1ccc(Cl)cc1Cl)c1ccc2cccnc2c1O (stereo unspecified)	HTRA1 inh 53.0 | HTRA1 conf 56.0
CC(C)NC(=O)N(C)C[C@H]1Oc2cc(-c3ccncc3)ccc2S(=O)(=O)N([C@H](C)CO)C[C@@H]1C	none (no result: ABHD4 inh, HTRA1 inh, SIAE inh, TCR CD3 inh)
Cc1cc2ccccc2n1CCNC(=O)C1CCCCC1	HTRA1 inh 36.3 | HTRA1 conf inactive
COc1ccccc1C(=O)NNC(=O)c1ccc(C)cc1	none
Cc1cc2oc3ccc(NCCCN4CCOCC4)cc3c(=O)c2cc1C	none (no result: ARNT-TACC3 inh)
CCCCC(=O)NC(c1ccc(Cl)cc1)c1ccc2cccnc2c1O (stereo unspecified)	HTRA1 inh 40.3 | HTRA1 conf 44.0
CC1Cc2ccccc2N1CC(=O)N(C)c1c(N)n(Cc2ccccc2)c(=O)[nH]c1=O (stereo unspecified)	HTRA1 inh 43.4 (no result: ARNT-TACC3 inh) | HTRA1 conf inactive
CCN(CC)c1ccc(C(NC(=O)C(C)C)c2ccc3cccnc3c2O)cc1 (stereo unspecified)	HTRA1 inh 56.2 (no result: ARNT-TACC3 inh) | HTRA1 conf 61.0
C/C=C/c1ccc([C@@H]2[C@@H](CO)N(Cc3ccccn3)[C@H]2CNC(C)=O)cc1	none (no result: ABHD4 inh, HTRA1 inh, SIAE inh, TCR CD3 inh)
COc1cccc(CN(C)C[C@@H]2OCc3cn(nn3)CCCC(=O)N([C@H](C)CO)C[C@H]2C)c1	none (no result: ABHD4 inh, HTRA1 inh, SIAE inh, TCR CD3 inh)

Screening data: PubChem BioAssay, several laboratories
